# Measured values from ChEMBL document CHEMBL1125797, “Synthesis, characterization and myocardial uptake of cationic bis(arene)technetium(I) complexes” (J Med Chem, 1991).
# Key:
# [1] = test system: Rattus norvegicus; assay: Biodistribution of compound in rat blood after 5 min of administration.; format: ADME, organism-based; details: in vivo
# In short: (§1)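 Female Sprague-Dawley rats (150–200 g) received the complex in normal saline (~12.5 μCi/mL) through a lateral tail vein at ~25 μCi/kg. Rats were killed by cervical dislocation 5 min after injection. Tissues were washed with saline, blotted, weighed and γ-counted to give percent injected dose/g tissue.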
# [2] = test system: Rattus norvegicus; assay: Biodistribution of compound in rat heart after 5 min of administration.; format: ADME, organism-based; details: in vivo; in short: as §1
# [3] = test system: Rattus norvegicus; assay: Biodistribution of compound in rat kidney after 5 min of administration.; format: ADME, organism-based; details: in vivo; in short: as §1
# [4] = test system: Rattus norvegicus; assay: Biodistribution of compound in rat lung after 5 min of administration.; format: ADME, organism-based; details: in vivo; in short: as §1
# [5] = Biodistribution of compound in rat muscle after 5 min of administration.; format: ADME, organism-based, Muscle tissue; details: in vivo; in short: as §1
# [6] = test system: Rattus norvegicus; assay: Biodistribution of compound in rat blood at 90 min after intravenous administration; format: ADME, organism-based; details: in vivo, 1.5 h
# In short: (§2)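 Time course in Sprague-Dawley rats after lateral tail-vein injection of the 99mTc complex in normal saline (~12.5 μCi/mL) at ~25 μCi/kg. Tissues were sampled at the stated times, washed with saline, blotted, weighed and γ-counted to give percent injected dose per g. Values are averages of male and female rats.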
# [7] = test system: Rattus norvegicus; assay: Biodistribution of compound in rat urine at 1440 min after intravenous administration; format: ADME, organism-based; details: in vivo, 24 h
# In short: (§3)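 Rats received the 99mTc complex in normal saline (~12.5 μCi/mL) by lateral tail vein injection at ~25 μCi/kg and were killed by cervical dislocation at the stated time. Tissues were washed with saline, blotted, weighed and γ-counted to give percent injected dose/g. Time-course values are averages of male and female rats.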
# [8] = test system: Rattus norvegicus; assay: Biodistribution of compound in rat urine at 360 min after intravenous administration; format: ADME, organism-based; details: in vivo, 6 h; in short: as §3
# [9] = test system: Rattus norvegicus; assay: Biodistribution of compound in rat blood at 1440 min after intravenous administration; format: ADME, organism-based; details: in vivo, 24 h; in short: as §2
# [10] = test system: Rattus norvegicus; assay: Biodistribution of compound in rat blood at 180 min after intravenous administration; format: ADME, organism-based; details: in vivo, 3 h; in short: as §2
# [11] = test system: Rattus norvegicus; assay: Biodistribution of compound in rat blood at 360 min after intravenous administration; format: ADME, organism-based; details: in vivo, 6 h; in short: as §2
# [12] = test system: Rattus norvegicus; assay: Biodistribution of compound in rat blood at 5 min after intravenous administration; format: ADME, organism-based; details: in vivo; in short: as §2
# [13] = test system: Rattus norvegicus; assay: Biodistribution of compound in rat gonads at 1440 min after intravenous administration; format: ADME, organism-based, Gonad; details: in vivo, 24 h; in short: as §2
# [14] = test system: Rattus norvegicus; assay: Biodistribution of compound in rat gonads at 180 min after intravenous administration; format: ADME, organism-based, Gonad; details: in vivo, 3 h; in short: as §2
# [15] = test system: Rattus norvegicus; assay: Biodistribution of compound in rat gonads at 360 min after intravenous administration; format: ADME, organism-based, Gonad; details: in vivo, 6 h; in short: as §2
# [16] = test system: Rattus norvegicus; assay: Biodistribution of compound in rat gonads at 45 min after intravenous administration; format: ADME, organism-based, Gonad; details: in vivo, 0.75 h; in short: as §2
# [17] = test system: Rattus norvegicus; assay: Biodistribution of compound in rat gonads at 5 min after intravenous administration; format: ADME, organism-based, Gonad; details: in vivo; in short: as §2
# [18] = test system: Rattus norvegicus; assay: Biodistribution of compound in rat gonads at 90 min after intravenous administration; format: ADME, organism-based, Gonad; details: in vivo, 1.5 h; in short: as §2
# [19] = test system: Rattus norvegicus; assay: Biodistribution of compound in rat heart at 1440 min after intravenous administration; format: ADME, organism-based; details: in vivo, 24 h; in short: as §2
# [20] = test system: Rattus norvegicus; assay: Biodistribution of compound in rat heart at 180 min after intravenous administration; format: ADME, organism-based; details: in vivo, 3 h; in short: as §2
# [21] = test system: Rattus norvegicus; assay: Biodistribution of compound in rat heart at 360 min after intravenous administration; format: ADME, organism-based; details: in vivo, 6 h; in short: as §2
# [22] = test system: Rattus norvegicus; assay: Biodistribution of compound in rat heart at 45 min after intravenous administration; format: ADME, organism-based; details: in vivo, 0.75 h; in short: as §2
# [23] = test system: Rattus norvegicus; assay: Biodistribution of compound in rat heart at 5 min after intravenous administration; format: ADME, organism-based; details: in vivo; in short: as §2
# [24] = test system: Rattus norvegicus; assay: Biodistribution of compound in rat heart at 90 min after intravenous administration; format: ADME, organism-based; details: in vivo, 1.5 h; in short: as §2
# [25] = test system: Rattus norvegicus; assay: Biodistribution of compound in rat kidney at 1440 min after intravenous administration; format: ADME, organism-based; details: in vivo, 24 h; in short: as §2
# [26] = test system: Rattus norvegicus; assay: Biodistribution of compound in rat kidney at 180 min after intravenous administration; format: ADME, organism-based; details: in vivo, 3 h; in short: as §2
# [27] = test system: Rattus norvegicus; assay: Biodistribution of compound in rat kidney at 360 min after intravenous administration; format: ADME, organism-based; details: in vivo, 6 h; in short: as §2
# [28] = test system: Rattus norvegicus; assay: Biodistribution of compound in rat kidney at 45 min after intravenous administration; format: ADME, organism-based; details: in vivo, 0.75 h; in short: as §2
# [29] = test system: Rattus norvegicus; assay: Biodistribution of compound in rat kidney at 5 min after intravenous administration; format: ADME, organism-based; details: in vivo; in short: as §2
# [30] = test system: Rattus norvegicus; assay: Biodistribution of compound in rat kidney at 90 min after intravenous administration; format: ADME, organism-based; details: in vivo, 1.5 h; in short: as §2
# [31] = test system: Rattus norvegicus; assay: Biodistribution of compound in rat liver at 1440 min after intravenous administration; format: ADME, organism-based; details: in vivo, 24 h; in short: as §2
# [32] = test system: Rattus norvegicus; assay: Biodistribution of compound in rat liver at 180 min after intravenous administration; format: ADME, organism-based; details: in vivo, 3 h; in short: as §2
# [33] = test system: Rattus norvegicus; assay: Biodistribution of compound in rat liver at 360 min after intravenous administration; format: ADME, organism-based; details: in vivo, 6 h; in short: as §3
# [34] = test system: Rattus norvegicus; assay: Biodistribution of compound in rat liver at 5 min after intravenous administration; format: ADME, organism-based; details: in vivo; in short: as §3
# [35] = test system: Rattus norvegicus; assay: Biodistribution of compound in rat liver at 90 min after intravenous administration; format: ADME, organism-based; details: in vivo, 1.5 h; in short: as §3
substance,measurement,setting,value
"Bis(1,2,3,5-tetramethylbenzene)technetium",Dose/g,[1],0.1%
same,Dose/g,[2],3.4%
same,Dose/g,[3],6.7%
same,Dose/g,[4],1.3%
same,Dose/g,[5],0.61%
same,Dose/ml,[6],0.3 % dose
same,Dose/ml,[7],20 % dose
same,Dose/ml,[8],11 % dose
same,Dose/ml,[9],0.07 % dose
same,Dose/ml,[10],0.19 % dose
same,Dose/ml,[11],0.15 % dose
same,Dose/ml,[12],1.06 % dose
same,Dose/g,[13],0.019 % dose
same,Dose/g,[14],0.58 % dose
same,Dose/g,[15],0.039 % dose
same,Dose/g,[16],0.089 % dose
same,Dose/g,[17],0.099 % dose
same,Dose/g,[18],0.074 % dose
same,Dose/g,[19],1.27 % dose
same,Dose/g,[20],2.44 % dose
same,Dose/g,[21],2.81 % dose
same,Dose/g,[22],2.83 % dose
same,Dose/g,[23],2.51 % dose
same,Dose/g,[24],2.78 % dose
same,Dose/g,[25],0.2 % dose
same,Dose/g,[26],2 % dose
same,Dose/g,[27],1.5 % dose
same,Dose/g,[28],5.4 % dose
same,Dose/g,[29],7.1 % dose
same,Dose/g,[30],3.9 % dose/organ
same,Dose/g,[31],0.2 % dose/organ
same,Dose/g,[32],1 % dose/organ
same,Dose/g,[33],0.9 % dose/organ
same,Dose/g,[34],5.6 % dose/organ
same,Dose/g,[35],2.5 % dose/organ
